Rows were chosen to be rich in hits. Some 2% of all compounds tested hit in one or more screens of this group.
XBP1 UPR activ: activators of adaptive XBP1 UPR arm, primary screen, cell-based, CHO-XBP1 luciferase reporter, luminescence, uHTS; activation, % at 20 µM; AID 463104, 2010; 330,000 tested, 0.33% active; IRE1-XBP1 UPR activation; percent of tunicamycin response, DMSO as zero;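 active means versus positive control, 20 µM dose yields 30% or more activation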;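 further: 100% = tunicamycin at 10 µg/mL and 0% = DMSO only wells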
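assay system = CHO-XBP1 luciferase reporter cells | amount = 1000 cells/well | buffer or medium = F12 plus 10% FBS | compound dosing = single point, 20 µM final compound, 1% DMSO | incubation = 16-18 h cell attachment at 37 °C, then 6 h compound exposure | detection = Steady-Glo luminescence read | controls = tunicamycin 10 µg/mL and vehicle-only wells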
MC4R ag barr: MC4R agonists recruiting beta-arrestin, primary screen, cell-based, luminescence, agonist arm of biased-ligand search; activation, % at 8.9 µM; 360,000 tested, 0.98% active; U2OS MC4R beta-arrestin complementation; percent of melanotan II response, DMSO zero; AID 540308, 2011;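 active means activation above a per-plate cutoff, the mean activation of sample wells on that plate plus 3 SD, cut at about 8% in these data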
Target sequence (P32245 whole entry, looked up): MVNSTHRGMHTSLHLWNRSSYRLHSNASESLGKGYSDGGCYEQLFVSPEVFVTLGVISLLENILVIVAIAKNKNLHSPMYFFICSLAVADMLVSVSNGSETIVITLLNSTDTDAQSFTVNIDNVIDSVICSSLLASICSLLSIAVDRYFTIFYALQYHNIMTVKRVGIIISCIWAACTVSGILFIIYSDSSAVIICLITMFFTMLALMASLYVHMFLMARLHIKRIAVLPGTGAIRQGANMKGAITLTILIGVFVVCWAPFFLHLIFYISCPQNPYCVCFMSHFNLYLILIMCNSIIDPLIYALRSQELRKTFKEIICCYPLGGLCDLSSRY
UPR CHOP act: activators of apoptotic CHOP UPR arm, primary screen, cell-based, CHO-CHOP luciferase reporter, luminescence, uHTS. 330,000 tested, 0.34% active. AID 449763, 2010. activation, % at 10 µM. UPR activation; percent of tunicamycin response over DMSO baseline;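 active means at 10 µM dose, activation of 40% or more, normalized to positive control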;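 further: 100% = tunicamycin at 10 µg/mL and 0% = DMSO alone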
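Material: CHO-CHOP cells, stable luciferase reporter of PERK-eIF2a-CHOP signalling; quantity: 500 reporter cells seeded per well; buffer or medium: F12 medium containing 10% fetal bovine serum; compound: one dose, 10 µM in 0.5% DMSO; incubation: 6 h compound treatment, 37 °C; measured by: Steady-Glo luciferase luminescence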
MC4R antagonist: MC4R antagonists of cAMP signaling, primary screen, cell-based, TR-FRET, antagonist arm of biased-ligand search. Melanocortin receptor 4 (Homo sapiens), P32245. MC4R-expressing cells, MTII-stimulated cAMP, LANCE TR-FRET. inhibition, % at 6.5 µM. 360,000 tested, 0.48% active;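 active means inhibition above its plate's cutoff, the mean of tested wells on that plate plus 3 SD, cut at about 29% in these data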;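 further: 0% = Melanotan II alone and 100% = Melanotan II plus saturating MCL0020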
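Material: U2OS-MC4R stable cell line | Reagent: Melanotan II challenge after compound preincubation | Doses: One concentration, 6.5 µM nominal | Incubation: 30-min compound preincubation, 1-h Melanotan II challenge, 1-h detection, room temperature | Signal: TR-FRET cAMP assay | Replicates: One well per compound, no replicates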
Bfl-1 A1 inh: caspase 3/7 activation in MEF A1-2A-BIM cells, primary screen, A1 inhibitor project, cell-based, luminescence, HTS; Caspase-Glo 3/7 luminescence, 3 h; percent of clofoctol response, vehicle zero; caspase activation, % (concentration not given with the values); 330,000 tested, 0.066% active;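 active means over half of replicate activation scores above 10%, or exactly half above 10 with the replicate mean above 10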
UPR CHOP confirm: activators of apoptotic CHOP UPR arm, confirmation, cell-based, CHO-CHOP luciferase reporter, single concentration. shares compounds with UPR CHOP act. CHO-CHOP cells, CHOP-luciferase reporter luminescence; percent of tunicamycin response, DMSO as zero. activation, % at 10 µM. 1,000 tested, 64% active. AID 463112, 2010; in the data active means activation above about 33%;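 further: 0% = DMSO wells and 100% = tunicamycin 10 µg/mL wells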
Starred values were filed as active, the others as inactive; . = no result shown.

SMILES | XBP1 UPR activ | MC4R ag barr | UPR CHOP act | MC4R antagonist | Bfl-1 A1 inh | others
N#CCC(=O)Nc1ccc(C(=O)Nc2cccc(S(=O)(=O)N3CCCC3)c2)cc1 | . | 0 | . | 7 | .
O=[N+]([O-])/C=C\c1ccc(N2CCOCC2)cc1 | -3 | 0 | 52* | 5 | 1 | UPR CHOP confirm=126*
COc1ccc(CN(C(=O)/C=C/C(=O)c2ccc(OC)cc2O)C(C(=O)NC2CCCCC2)c2ccncc2)cc1 (centres undefined) | -1 | 0 | 1 | 10 | 0
CSC(=S)N/N=C(\C)c1ccccc1 | 2 | -2 | 109* | 11 | -1 | UPR CHOP confirm=79*
CCc1ccc(OCC(O)CN2CCC(CN3C(=O)c4cccc5cccc(c45)C3=O)CC2)cc1 (centres undefined) | 2 | 1 | 2 | 7 | 0
O=C(Nc1nc2c(F)cc(F)cc2s1)c1ccccn1 | -2 | -3 | 83* | 8 | -7 | UPR CHOP confirm=186*
CCN(CC)S(=O)(=O)c1cc(NC(=O)Cn2ncc(Cl)c(Cl)c2=O)ccc1C | -3 | -3 | 95* | -12 | 1 | UPR CHOP confirm=67*
COc1ccc(C(C(=O)NC2CCCCC2)N(C(=O)CCl)c2ccc(C)cc2)cc1 (centres undefined) | 2 | 18* | 62* | 6 | 2 | UPR CHOP confirm=29
S=C(Nc1ccc(N2CCOCC2)cc1)Nc1ccc2nc(-c3ccco3)c(-c3ccco3)nc2c1 | -2 | 1 | -3 | -4 | 0
CCOC(=O)Cc1csc(NC(=O)c2cccc([N+](=O)[O-])c2)n1 | 2 | -2 | 0 | 1 | -1
CCCCN1C(=O)C(CC(=O)NC2CCCCC2)CC(C(=O)N(C)C)=C1C (centres undefined) | . | 0 | . | -2 | .
Cc1ccc(C(=O)Oc2ccc(Cl)c3cccnc23)cc1[N+](=O)[O-] | 22 | -3 | 81* | 1 | 0 | UPR CHOP confirm=65*
Oc1ccc(Oc2ccc3c(C(F)(F)F)cc(C(F)(F)F)nc3n2)cc1 | -1 | 15* | 2 | 14 | 1
CC(C)c1c(C(=O)N/N=C/c2ccc(OCc3ccc(F)cc3)cc2)nnn1-c1nonc1N | 0 | 3 | 2 | 13 | -2
O=C(CN1CCC(C(O)(c2ccccc2)c2ccccc2)CC1)Nc1cc(Cl)ccc1Cl | -3 | 8 | 1 | 32* | -1
C[C@@H]1CN([C@@H](C)CO)C(=O)c2cc(Br)cnc2O[C@H]1CN(C)Cc1ccccc1C(=O)O | . | 1 | . | -1 | .
N#CC(=Cc1ccnc2ccccc12)c1ccccc1 | . | 1 | . | -1 | .
CCCn1c(CC)nc([N+](=O)[O-])c1S(=O)(=O)c1ccccc1 | -6 | -1 | 104* | 8 | 2 | UPR CHOP confirm=71*
OC(c1ccc(F)cc1)c1ncc(-c2ccc3ccccc3c2)[nH]1 (centres undefined) | . | 2 | . | 6 | .
O=C1CC(c2ccccc2)CC(O)=C1C=Nc1ccc(Cl)cc1 (centres undefined) | 26 | 7 | 43* | 3 | 1 | UPR CHOP confirm=29
CC(=O)NC(c1ccc(F)c(F)c1)c1nc(-c2cc3ccccc3o2)cs1 (centres undefined) | . | 1 | . | 11 | .
O=C(OCc1cn([C@H]2C[C@H](c3ccccc3)N(Cc3cccs3)C[C@@H]2O)nn1)c1ccccc1 | . | 3 | . | 14 | .
C[C@H](CO)N1C[C@H](C)[C@@H](CN(C)Cc2ccc3cccnc3c2)OCc2cnnn2CCCC1=O | . | 2 | . | -1 | .
COC(=O)C1=C(C)N(Cc2ccccc2)C(=NCCc2c[nH]c3ccccc23)N[C@H]1c1cccc(C(F)(F)F)c1 | 17 | 33* | 3 | 11 | 0
CCCOc1ccc(N2C(=O)CC(N(O)c3ccccc3)C2=O)cc1 (centres undefined) | 5 | 0 | 192* | 2 | -2 | UPR CHOP confirm=170*
SMILES | XBP1 UPR activ | MC4R ag barr | UPR CHOP act | MC4R antagonist | Bfl-1 A1 inh | others
COc1ccccc1-c1cc(C(F)(F)F)nc(S(C)(=O)=O)n1 | -5 | -3 | 136* | -2 | 0 | UPR CHOP confirm=266*
CSc1ncccc1C(=O)OCc1cccc([N+](=O)[O-])c1 | 0 | 1 | -1 | 14 | 1
CCOC(=O)C(=Cc1ccc(-n2cncn2)cc1)C(=O)OCC | -3 | 0 | 119* | 23 | 0 | UPR CHOP confirm=93*
Cc1ccc2[nH]cc(C(=O)CCl)c2c1 | -6 | 4 | 348* | 18 | 1 | UPR CHOP confirm=189*
COc1ccccc1N1CC(C(=O)OC(C)C(=O)Nc2ccc(F)cc2)CC1=O (centres undefined) | . | -2 | . | -4 | .
COc1ccccc1-c1cc(C(F)(F)F)nc(S(=O)(=O)CCCC(=O)N2CCCCC2C)n1 (centres undefined) | 6 | -4 | 279* | 4 | 0 | UPR CHOP confirm=192*
CCC1(CC)C(C#N)C(=O)NC(=O)C1C#N (centres undefined) | . | 0 | . | 16 | .
Cn1c(/C=C/c2ccc([N+](=O)[O-])o2)nc2ccccc2c1=O | 6 | -2 | 127* | -8 | 1 | UPR CHOP confirm=75*
Cc1ccc(S(=O)(=O)N2CCN(c3nc(-c4cccs4)nc4ccccc34)CC2)cc1 | . | 0 | . | 4 | .
O=C(Nc1scc(-c2ccc(Br)cc2)c1C(=O)O)c1ccccc1F | 5 | -1 | 56* | 20 | -2 | UPR CHOP confirm=5
Cc1ccc(-c2n[nH]c(=S)n2/N=C/C=C/c2ccccc2[N+](=O)[O-])cc1 | -2 | -4 | -3 | 2 | 0
C/C(=N\NC(=O)c1cc(Br)ccc1O)c1ccccn1 | 3 | 0 | 213* | 12 | -11 | UPR CHOP confirm=223*
CN(C)c1ccc(C=c2c3ccccc3n3c2c2ccccc2[n+]3C)cc1 | . | 14* | . | 4 | .
O=C(Nc1nccs1)c1cccc(N2C(=O)c3cccc4c([N+](=O)[O-])ccc(c34)C2=O)c1 | 14 | -1 | 85* | 7 | 0 | UPR CHOP confirm=122*
Cc1ccc(S(=O)(=O)Nc2ccc(NC(=O)Nc3cccc(C(F)(F)F)c3)cc2)cc1 | -1 | 9.2* | 4 | 14 | 1
COc1ccc(C(O)c2ncc(-c3cccc4ccccc34)[nH]2)cc1F (centres undefined) | . | 1 | . | -4 | .
